SIAE inh: blocks human sialic acid acetylesterase; Q9HAT2; SIAE FP-Rh probe binding, fluorescence polarization; inhibition, % at 9.66 µM; 0.69% of 370,000 active;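 active means inhibition above a cutoff: mean of compounds within the control limits plus 3 SD of those, cut at about 17% in these data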
Target sequence (Q9HAT2 whole entry, looked up): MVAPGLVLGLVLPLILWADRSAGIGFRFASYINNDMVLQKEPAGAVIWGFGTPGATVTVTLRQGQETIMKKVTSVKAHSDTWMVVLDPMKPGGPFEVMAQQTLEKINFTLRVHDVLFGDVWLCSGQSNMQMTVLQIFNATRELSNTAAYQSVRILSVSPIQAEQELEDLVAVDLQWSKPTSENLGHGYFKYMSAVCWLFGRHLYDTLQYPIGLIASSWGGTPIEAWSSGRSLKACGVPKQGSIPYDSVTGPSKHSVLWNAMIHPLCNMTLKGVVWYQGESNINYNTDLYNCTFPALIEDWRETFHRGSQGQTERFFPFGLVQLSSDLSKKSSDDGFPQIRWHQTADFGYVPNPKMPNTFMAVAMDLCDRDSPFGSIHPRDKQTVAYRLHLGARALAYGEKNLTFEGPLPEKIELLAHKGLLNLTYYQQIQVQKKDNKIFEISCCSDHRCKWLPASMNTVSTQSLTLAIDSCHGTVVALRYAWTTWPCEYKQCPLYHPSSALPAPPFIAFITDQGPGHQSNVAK
ABHD4 inh: ABHD4 (mouse) inhibition, primary FP screen | 0.54% of 370,000 active | purified mABHD4, FP-Rh probe fluorescence polarization | AID 720543 | inhibition, % at 8.92 µM | Q8VD66;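 active means inhibition exceeding the mean over every tested compound plus 3 SD, cut at about 30% in these data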
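Doses – 8.92 µM, single dose · Material – wild-type mouse ABHD4 protein · Replication – single well per compound (singlicate) · Measure – percent inhibition of probe binding, normalized to plate controls · Schedule – 45 min compound pre-incubation plus 60 min probe step, 25 °C · Detection – fluorescence polarization with parallel and perpendicular emission, 525/598 nm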
rCAG RNA binder: r(CAG) repeat RNA binding | TO-PRO-1 dye displacement fluorescence | inhibition, % at 3 µM | 1.3% of 370,000 active | AID 651821;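 active means inhibition above the plate cutoff, the mean of all test compounds on that plate plus 3 SD, cut at about 35% in these data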;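 further: higher means more dye released from RNA so lower well fluorescence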
TCR-CD3 inh: blocks the human TCR-CD3 interaction; TAMRA-labeled TCR probe fluorescence, biochemical; inhibition, % at 9.4 µM; AID 651800; 0.37% of 360,000 active; in the data active means inhibition above about 19%;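 further: recombinant mutant TCR 2C K166C tagged with TAMRA read by polarization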
PRMT1 FP inh: inhibitors of human PRMT1. 1.3% of 370,000 active. inhibition, % at 2.79 µM. Q99873. AID 652257. recombinant PRMT1, activity-based probe fluorescence polarization;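 active means inhibition above about 21% made by adding two undisclosed values, limit read from the data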
ABHD4 confirm: confirmation of mouse ABHD4 inhibitors | inhibition, % at 8.92 µM | 55% of 1,800 active | shares compounds with ABHD4 inh | AID 720658 | purified mABHD4, FP-Rh probe fluorescence polarization;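 active means mean inhibition across replicates above the hit cutoff set in the primary screen, cut at about 30% in these data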
SIAE inh conf: confirmation of human SIAE inhibitors; SIAE FP-Rh activity-based probe, fluorescence polarization; AID 1117263; shares compounds with SIAE inh; inhibition, % at 9.66 µM; 13% of 2,300 active;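 active means mean inhibition of the replicates above the hit cutoff set in the primary screen, cut at about 17% in these data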;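 further: inhibitors lower polarization as more probe stays unbound to SIAE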
A number is an active result; - = inactive; . = no result shown. Most compounds without a hit are left out; they make up all but 3.3% or so of the library.

SMILES	SIAE inh	ABHD4 inh	rCAG RNA binder	TCR-CD3 inh	PRMT1 FP inh	ABHD4 confirm	SIAE inh conf
CC[C@H](OC(C)=O)C(C[C@H](C)N(C)C)(c1ccccc1)c1ccccc1	-	-	-	-	-	.	.
CC1=NN(c2ccccc2)C(=O)C1/C=C1/C(=O)NC(=O)N(c2cc(C)cc(C)c2)C1=O (configuration not stated)	75	-	-	-	-	.	-
CCCCCCCCCCCCCCCC[N+](C)(C)C	-	32	-	-	-	55	.
CCCC1(CC(C)C)C(=O)NC(=S)NC1=O	-	-	-	-	-	.	.
O=C1NCN(c2ccccc2)C12CCN(C(c1ccccc1)c1nnnn1C1CCCC1)CC2 (configuration not stated)	-	-	-	-	-	.	.
COc1ccc(N2C(=O)NC(=O)/C(=C\c3ccccc3[N+](=O)[O-])C2=O)cc1	-	-	-	-	-	.	.
CC12Cc3cnoc3C=C1CCC1C2CCC2(C)C1CCC2(C)O (configuration not stated)	-	-	-	-	-	.	.
O=c1[nH]c(=S)[nH]c(O)c1N=Nc1ccc2c(c1)OCCO2	-	-	-	-	-	.	.
Cc1cc(Cl)nc(N)n1	-	-	-	-	-	.	.
COC(=O)C1=C(c2ccccc2)C[C@@H]2CC[C@H]1N2C(=O)NC1CCCCC1	-	-	-	-	-	.	.
Clc1cccc(N2Cc3cc(-c4ccccc4)ccc3-n3nncc3C2)c1	-	-	-	-	-	.	.
O=c1[nH]c(=O)n(CCC2=CCCCC2)c(O)c1/C=N/Nc1cccc2ccccc12	-	33	-	-	-	-	.
O=C(c1ccc2c(c1)OCO2)C1CCCN(Cc2ccc(F)c(F)c2)C1 (configuration not stated)	-	-	-	-	-	.	.
Cn1cc(C=C2C(=O)NC(=O)NC2=O)c2ccccc21	47	-	-	-	-	.	-
Cc1ccccc1-n1c(O)c(C=Nc2ccc(N(C)C)cc2)c(=O)[nH]c1=O	-	40	-	-	21	-	.
O=C(N/N=C/c1c(O)n(Cc2ccc(F)cc2)c(=S)[nH]c1=O)c1ccncc1	-	32	-	-	-	37	.
Cc1ccc(-c2cc(-c3ccc(C)cc3)[n+](C)o2)cc1	18	-	-	-	-	.	-
O=C1c2ccccc2-c2cc3ccccc3cc21	-	-	-	-	-	.	.
CCCCC(=O)N/N=C/c1c(O)n(Cc2ccco2)c(=O)[nH]c1=O	-	-	-	-	-	.	.
CCC(=O)N1N=C2C3CCN(CC3)C2C1c1ccc(C)cc1 (configuration not stated)	-	-	-	-	-	.	.
Cc1c(C(=O)N2CCC3(CC2)OCCO3)sc2ncnc(N3CCc4ccccc4C3)c12	-	-	-	-	-	.	.
CNC(=O)O/N=C/c1nn(C(=O)C(C)(C)C)cc1Br	17	-	-	-	-	.	-
O=C(N/N=C/c1c(O)n(C2CCCCC2)c(=S)[nH]c1=O)c1ccccc1	-	-	-	-	-	.	.
COC(=O)C1=C(c2ccc(OCc3ccccc3)cc2)C[C@@H]2CC[C@H]1N2C(=O)NCc1ccc(OC)c(OC)c1	-	46	-	-	-	58	.
O=c1[nH]c(O)c(N=Nc2ccc3c(c2)OCCO3)c(=O)[nH]1	17	-	-	-	-	.	-
SMILES	SIAE inh	ABHD4 inh	rCAG RNA binder	TCR-CD3 inh	PRMT1 FP inh	ABHD4 confirm	SIAE inh conf
CNC(=O)Oc1ccc(-c2cn3cc(Cl)ccc3n2)cc1	-	-	-	-	-	.	.
Oc1cccc2nc3ccccc3nc12	18	-	-	-	-	.	-
Cc1cccc(N=Cc2c(O)n(-c3ccccc3C)c(=O)[nH]c2=O)c1	-	-	-	-	-	.	.
CCN(CC)c1ccc(N=Cc2c(O)n(-c3ccc(OC)cc3)c(=O)[nH]c2=O)cc1	-	38	-	-	-	-	.
O=C(c1ccc2c(c1)N(Cc1ccc(F)cc1)CCS2)N1CCC2(CC1)OCCO2	18	-	-	-	-	.	-
C=CCN1CC[C@]23c4c5ccc(O)c4OC2C(=O)CC[C@@]3(O)[C@H]1C5 (some centres not stated)	-	-	-	-	-	.	.
CC(NCc1cccc(Cl)c1Cl)C(O)c1ccccc1 (configuration not stated)	-	-	-	-	-	.	.
C=CCn1c(O)c(C=Nc2ccc(N(CC)CC)cc2)c(=O)[nH]c1=O	-	57	-	-	22	-	.
CN(C)C(CNC(=O)Cc1c(Cl)cccc1Cl)c1ccccc1 (configuration not stated)	17	-	-	-	-	.	-
O=c1cc(C(F)(F)F)c2cc3c4c(c2o1)CCCN4CCC3	18	-	-	-	101	.	-
C=CCn1c(O)c(C(CC)=Nc2ccc(N(C)C)cc2)c(=O)[nH]c1=O	-	43	-	-	33	-	.
O=C(N/N=C/C1C(=O)NC(=S)N(c2ccccc2)C1=O)c1cc(Br)c(O)c(Br)c1 (configuration not stated)	-	42	-	-	-	48	.
CN(C(=O)Cc1ccc2c(c1)OCO2)C1CCCN(Cc2ccccc2F)C1 (configuration not stated)	23	-	-	-	-	.	-
CC(=O)N1CCN(c2ccc(N=Cc3c(O)n(-c4ccc(Cl)cc4)c(=O)[nH]c3=O)cc2)CC1	-	42	-	-	-	-	.
CN(C(=O)Oc1cccc2ccccc12)C1C=CCC1 (configuration not stated)	-	-	-	-	-	.	.
O=C(CSC1c2ccccc2-c2ccccc21)N/N=C/c1ccccc1O	-	-	-	-	-	.	.
N#CC1=C(N)Oc2c(c(=O)oc3ccccc23)C1c1ccc([N+](=O)[O-])o1 (configuration not stated)	22	-	-	-	-	.	-
CCC(=NCCO)c1c(O)n(C2CCCCC2)c(=O)[nH]c1=O	-	-	-	-	-	.	.
Cc1nc2ccc(Br)cc2c(=O)n1-c1ccc([N+](=O)[O-])c(C(F)(F)F)c1	-	-	-	-	-	.	.
C/C(O)=C(\C#N)C(=O)Nc1cc(Br)ccc1Br	-	-	-	-	-	.	.
CN1CCc2cc3c(c4c2C1Cc1ccccc1-4)OCO3 (configuration not stated)	24	46	-	-	51	50	-
O=c1[nH]c(=S)n(-c2ccccc2F)c(O)c1C=Nc1ccc(N2CCOCC2)cc1	-	58	-	-	-	-	.
CCS(=O)(=O)CCSP(=O)(OC)OC	34	-	-	-	-	.	49
O=C1C=C(N2CC2)c2ccccc2C1=O	-	67	-	-	-	30	.
CCOP(=O)(Nc1ccc2c(c1)C(=NNC(N)=S)c1ccccc1-2)OCC	-	-	-	-	-	.	.
CCCCCC[N+](=O)[O-]	-	-	-	-	-	.	.
CNC(=O)Oc1cccc(-c2cn3cc(OC(=O)NC)ccc3n2)c1	17	40	-	-	-	-	-
